# Screens: PubChem, several laboratories
# Only some compounds are listed: those with a hit (about 3% of all), similar ones and a draw of the others.
# Apaf1 inhib: inhibitors of human Apaf-1 apoptosome, primary screen, biochemical, DEVD-Rh110 fluorescence, uHTS; Apoptotic protease-activating factor 1 (Homo sapiens), O14727; reconstituted apoptosome caspase-3 activity; inhibition, % at 20 µM; hit rate 0.71% among 330,000; active means inhibition of at least 40% at 20 µM;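 further: plate controls were DMSO wells for no effect and DEVD-CHO caspase inhibitor wells for full effect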
#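 Material: cell-free apoptosome with Apaf-1, procaspase-3 and caspase-9; Buffer or medium: Hepes pH 7.5 with detergent and BSA; Reagent: cytochrome c trigger plus (Z-DEVD)2-Rh110 caspase-3 substrate; Times: compound with Apaf-1, dATP, procaspase-3 30 min, then 50 min reaction, room temperature; Technique: Rh110 fluorescence intensity.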
# beta cell repl: inducers of MIN6 beta-cell proliferation, primary screen, ATP luminescence, uHTS; hit rate 0.29% among 330,000; proliferation, % at 10 µM; MIN6 cells proliferation, ATPlite luminescence, 48 h; cells starved in 0.2% serum; 100% = growth in 10% serum;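 active means compounds whose signal lies at least 3.5 SD above the mean of all wells on their plate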;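 further: 0% = DMSO-treated cells in low-serum medium and 100% = 10% serum control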
# MPTP inh: mitochondrial permeability transition pore inhibitors, primary screen, biochemical, isolated mouse mitochondria, absorbance. Ca2+ swelling absorbance, 30 min. inhibition, % at 10 µM. hit rate 1.4% among 360,000;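 active means inhibition of 50% or more, scaled per plate between neutral and stimulator controls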;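 further: 0% = DMSO wells given calcium and 100% = 1 mM EGTA wells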
# iPSC survival up: enhancers of single-cell hiPSC survival, primary screen, ATPlite luminescence; 100% = ROCK inhibitor wells, 0% = DMSO; survival enhancement, % at 20 µM; hit rate 0.044% among 360,000; AID 602274, 2012; in the data active means survival enhancement above about 18%;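 further: cells exposed to compounds for 16 hours before the ATP read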
# UBC13 polyUb: UBC13 polyubiquitin chain formation inhibitors, primary screen, biochemical, TR-FRET, uHTS | inhibition, % at 20 µM | hit rate 0.47% among 330,000; in the data active means inhibition above about 45%, passing the limit was not always enough; inconclusive means no clear call, values can overlap the other calls
# Granule exo inh: LAMP-1 surface exposure blockers, TALL-104 cells – cell-based, flow cytometry, MLPCN library, primary screen | TALL-104 LAMP-1 surface exposure; cells stimulated with thapsigargin and PMA | inhibition, % at 10 µM | hit rate 0.66% among 360,000;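 active means inhibition above about 55%, limit read from the data; inconclusive means no clear call, values can overlap the other calls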
# MPTP counter: fluorescence retest of MPTP screen hits in isolated mitochondria, single concentration; shares compounds with MPTP inh; membrane potential, Rhodamine 123 fluorescence; inhibition, % at 10 µM; hit rate 78% among 5,000; AID 624504, 2012; in the data active means inhibition above about 22%;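 further: 0% = DMSO vehicle and 100% = positive control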
# MPTP swell DR: mitochondrial permeability transition pore inhibitors, dose response, biochemical, absorbance, uHTS hits. hit rate 58% among 780. shares compounds with MPTP inh. IC50, µM. AID 651561, 2012. isolated mitochondria swelling; in the data active means IC50 below about 20 µM
# MPTP counter DR: fluorescent counter-screen in isolated mitochondria, dose response, counter-screen for MPTP inhibitor project, biochemical, fluorescence, uHTS hits. hit rate 49% among 780. IC50, µM. shares compounds with MPTP inh. isolated mitochondria counterscreen, fluorescence read-out; in the data active means IC50 below about 80 µM
# Active calls of the source: *; i = inactive; ? = inconclusive; . = not tested or not shown.
SMILES,Apaf1 inhib,beta cell repl,MPTP inh,iPSC survival up,UBC13 polyUb,Granule exo inh,MPTP counter,others
COc1ccc(C2C(C#N)=C(C)NC3=C2C(=O)c2ccccc23)cc1 (stereo not drawn),12,-3,1,-1,-2,-2,.,
COc1ccccc1CNc1nc(NCCNC(C)=O)c2sccc2n1,.,.,0,0,.,-2,.,
CCOC(=O)C1=C(COC(=O)c2cccc(N(C)C)c2)NC(=O)NC1C (stereo not drawn),6,1,0,0,12,-4,.,
CCOC(=O)N1CCN(S(=O)(=O)c2ccc(C(=O)N(CCCN(C)C)c3nc4c(F)cc(F)cc4s3)cc2)CC1,4,-2,51*,0,5,5,-9,MPTP swell DR=19*;MPTP counter DR=>80
COc1ccc(CCNC(=O)c2ccc(Cl)c(S(=O)(=O)N3CCCC3)c2)cc1,2,-1,2,0,-1,6,.,
COc1ccc(C(=O)Nc2ccc(-c3cn4ccsc4n3)cc2)cc1S(=O)(=O)N1CCOCC1,-3,-3,58*,2,1,-1,9,MPTP swell DR=>100;MPTP counter DR=>80
CS(=O)(=O)c1ccc2nc(NC(=O)Nc3ccc(Cl)c(Cl)c3)sc2c1,2,0,95*,-2,0,2,71*,
CSc1nc(Oc2cccc(C(F)(F)F)c2)cc(C(F)(F)F)n1,-5,-1,55*,3,-6,-3,4,MPTP swell DR=11*;MPTP counter DR=>80
CCN(CC)CC(=O)Nc1ccc2c(c1)Nc1ccccc1CC2,12,-2,84*,-2,19,3,-4,MPTP swell DR=10*;MPTP counter DR=66*
Cc1ccc(NC(=S)NCc2ccccc2)cc1S(=O)(=O)N1CCCCC1,14,-6,75*,0,3,-1,75*,
CC(=O)c1ccc2c(c1)N(CCCN(C)C)c1ccccc1S2,.,.,29,0,.,0,.,
CC1CCCCN1CC(O)COCc1ccccc1 (stereo not drawn),.,.,0,2,.,0,.,
Cc1ccc(S(=O)(=O)N2CCN(C(=O)CSc3ccccn3)CC2)c(C)c1,17,0,-1,1,-7,0,.,
O=C(Nn1c(C2CCCCC2)nc2ccccc2c1=O)c1ccc(Cl)c([N+](=O)[O-])c1,26,-6,72*,0,-7,3,83*,
Cc1ccc(C)c(C(O)c2ncc(-c3ccc4ccccc4c3)[nH]2)c1 (stereo not drawn),.,.,4,1,.,-2,.,
Cc1ccc(-c2nn(-c3ccccc3)cc2C=C2C(=O)CC(C)(C)CC2=O)cc1,19,-5,2,1,-15,52,.,
COc1ccc(Nc2nc3ccccc3nc2NS(=O)(=O)c2cccs2)c(OC)c1,10,-3,37,-1,-14,1,.,
COc1ccc(OCC(=O)N2CCN(c3nnc(-c4ccccc4)c4ccccc34)CC2)cc1,12,-1,9,2,5,0,.,
CC1(c2ccc3c(c2)OCCCO3)NC(=O)N(CC(=O)Nc2cccc(C#N)c2)C1=O (stereo not drawn),8,2,2,1,8,2,.,
CC(C)c1ccc(C2C3=C(CC(C)(C)CC3=O)NC3=C2C(=O)c2ccccc23)cc1 (stereo not drawn),8,-5,84*,0,-36,18,61*,
Cc1ccc2nc(N(CCN(C)C)C(=O)/C=C/c3cccs3)sc2c1,-2,0,99*,-2,33,56*,-17,MPTP swell DR=7.5*;MPTP counter DR=>80
CNCCCOc1ccc(Cl)cc1C(C)(C)C,17,-5,91*,-1,8,-3,-12,MPTP swell DR=5.1*;MPTP counter DR=>80
COc1ccccc1-c1cccc(-c2nc(C(=O)Nc3nccs3)cc3c2[C@H](CCO)N(C(C)=O)C3)c1,.,.,0,0,.,-1,.,
COC(=O)c1ccc2nc(Nc3nc4c(F)cc(F)cc4s3)sc2c1,11,1,101*,0,16,-4,64*,
CS(=O)(=O)N1CCN(c2ccc(NC(=O)c3ccc(-c4ccc(Cl)cc4)o3)cc2)CC1,-24,-4,2,-2,14,-5,.,
SMILES,Apaf1 inhib,beta cell repl,MPTP inh,iPSC survival up,UBC13 polyUb,Granule exo inh,MPTP counter,others
CNCCC=C1c2ccccc2CCc2ccccc21,10,-8,86*,-4,5,12,-9,MPTP swell DR=6*;MPTP counter DR=>80
CS(=O)(=O)Nc1cccc(NC(=O)C2Cc3c(-c4ccccc4)ccnc3O2)c1 (stereo not drawn),.,.,8,0,.,-1,.,
COc1ccc(NC(=O)Nc2ccc(C)cc2OC(F)F)cc1OC,1,0,52*,-1,10,-2,36*,
S=C(Nc1ccc(Cl)cc1)Nc1ccc2c(c1)OCCO2,-3,-6,50*,0,15,7,99*,
CCOC(=O)c1ccc(S(=O)(=O)N2CCNCC2)cc1,-3,0,0,0,4,-2,.,
COc1ccc(-c2nnc3c4ccccc4c(C)nn23)cc1,15,-1,2,1,-8,1,.,
COc1cccc(-c2nc(-c3ccccc3)c3ccc(Cl)cc3n2)c1,.,.,4,-1,.,-6,.,
CC(=O)c1ccc(N2CCN(c3ccccc3O)CC2)c([N+](=O)[O-])c1,14,0,85*,0,-4,37,81*,
N#Cc1cccnc1N1CCN(C(C(=O)NC2CCCC2)c2ccc(F)cc2)CC1 (stereo not drawn),.,.,2,.,.,-7,.,
COCCNc1nc(-c2ccc(OC)cc2)c(-c2ccc(OC)cc2)s1,20,-5,-4,0,11,-2,.,
N#Cc1cc(C(=O)c2cc(F)ccc2O)cn(-c2nccs2)c1=O,-6,-2,52*,3,-47,-3,86*,
COc1cc(/C=C2\C(=O)N(c3cccc(C(=O)O)c3)N=C2C)ccc1OCc1ccccc1,.,.,-2,-1,.,0,.,
